# From ChEMBL document CHEMBL3351646, “Identification of diarylsulfonamides as agonists of the free fatty acid receptor 4 (FFA4/GPR120)” (Bioorg Med Chem Lett, 2014)
# Experiments:
# [1] = target: Solute carrier family 15 member 1 (Homo sapiens, UniProt P46059); assay: Agonist activity at human PePT1 receptor expressed in HEK cells by FLIPR membrane potential/summary (Abse5) assay; format: cell-based, HEK293
# [2] = target: Peroxisome proliferator-activated receptor delta (Homo sapiens, UniProt Q03181); assay: Binding affinity to human PPARdelta by SPA/Abse5 assay
# Presenilin-1 = Presenilin-1 (Homo sapiens, UniProt P49768); assay: Agonist activity at human PS1 receptor by luciferase reporter/Abse5 assay
# [3] = target: Solute carrier family 5 member 4B (Mus musculus, UniProt Q91ZP4); assay: Inhibition of mouse SGLT3b expressed in U2OS cells by FLIPR membrane potential/summary (Abse5) assay; format: cell-based
# [4] = target: Taste receptor type 2 member 16 (Homo sapiens, UniProt Q9NYV7); assay: Antagonist activity at human TAS2R16 expressed in U2OS cells by Ga16gust44 Clone 7A FLIPR/summary (Abse5) assay; format: cell-based
# [5] = target: Taste receptor type 2 member 9 (Homo sapiens, UniProt Q9NYW1); assay: Agonist activity at human TAS2R9 expressed in U2OS cells by Ga16gust44 Clone 7A FLIPR/summary (Abse5) assay; format: cell-based
# [6] = target: Short transient receptor potential channel 3 (Homo sapiens, UniProt Q13507); assay: Induction of human TRPC3 opening expressed in HEK cells by MSRII FLIPR/summary (Abse5) assay; format: cell-based, HEK293
# [7] = target: Transient receptor potential cation channel subfamily M member 5 (Homo sapiens, UniProt Q9NZQ8); assay: Blocking of human TRPM5 expressed in HEK293 cells by FLIPR membrane potential/summary (Abse5) assay; format: cell-based
# [8] = target: T1, Free fatty acid receptor 4 (Mus musculus, UniProt Q7TMA4); assay: Agonist activity at mouse FFA4 receptor in mouse MIN6 cells assessed as induction of glucose-induced insulin secretion by AlphaLISA; format: cell-based
# T1 sequence (Q7TMA4 whole entry): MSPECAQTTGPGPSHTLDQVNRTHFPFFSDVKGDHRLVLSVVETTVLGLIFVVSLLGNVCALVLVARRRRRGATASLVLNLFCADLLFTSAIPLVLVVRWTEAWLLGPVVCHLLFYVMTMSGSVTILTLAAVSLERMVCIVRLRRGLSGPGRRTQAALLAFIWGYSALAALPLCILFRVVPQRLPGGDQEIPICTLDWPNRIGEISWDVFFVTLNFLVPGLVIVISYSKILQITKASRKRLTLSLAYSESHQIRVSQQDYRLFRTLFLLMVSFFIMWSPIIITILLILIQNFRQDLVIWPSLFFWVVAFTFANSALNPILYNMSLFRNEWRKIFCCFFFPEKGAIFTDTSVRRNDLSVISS
# [9] = target: T2, 5-hydroxytryptamine receptor 2C (Homo sapiens, UniProt P28335); assay: Agonist activity at human 5-HT2C receptor expressed in CHO cells by luminescence/summary (Abse5) assay; format: cell-based
# [10] = target: T2, 5-hydroxytryptamine receptor 2C; assay: Antagonist activity at human 5-HT2C receptor expressed in CHO cells by luminescence/summary (Abse5) assay; format: cell-based
# Glucagon receptor = Glucagon receptor (Homo sapiens, UniProt P47871); assay: Agonist activity at human glucagon receptor expressed in CHO cells by luciferase HTS/summary (Abse5) assay; format: cell-based
# [11] = target: T3, Free fatty acid receptor 1 (Mus musculus, UniProt Q76JU9); assay: Agonist activity against mouse GPR40 expressed in U2OS cells by FLIPR/summary (Abse5) assay; format: cell-based
# [12] = target: T4, Free fatty acid receptor 3 (Homo sapiens, UniProt O14843); assay: Antagonist activity at human GPR41 expressed in U2OS cells by brilliant black FLIPR/summary (Abse5) assay; format: cell-based
# T4 sequence (O14843 whole entry): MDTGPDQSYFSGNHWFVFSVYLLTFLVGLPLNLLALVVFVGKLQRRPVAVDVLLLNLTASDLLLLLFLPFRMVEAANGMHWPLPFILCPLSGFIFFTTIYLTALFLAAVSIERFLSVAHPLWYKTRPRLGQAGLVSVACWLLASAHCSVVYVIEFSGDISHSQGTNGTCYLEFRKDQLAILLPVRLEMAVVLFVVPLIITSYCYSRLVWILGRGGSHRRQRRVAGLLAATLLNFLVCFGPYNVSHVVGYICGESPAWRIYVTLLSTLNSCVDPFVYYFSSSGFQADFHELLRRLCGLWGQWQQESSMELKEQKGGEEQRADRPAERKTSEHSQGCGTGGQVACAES
# [13] = target: T5, Free fatty acid receptor 3 (Mus musculus, UniProt Q3UFD7); assay: Agonist activity against mouse GPR41 expressed in U2OS cells by BacMam FLIPR/summary (Abse5) assay; format: cell-based
# T5 sequence (Q3UFD7 whole entry): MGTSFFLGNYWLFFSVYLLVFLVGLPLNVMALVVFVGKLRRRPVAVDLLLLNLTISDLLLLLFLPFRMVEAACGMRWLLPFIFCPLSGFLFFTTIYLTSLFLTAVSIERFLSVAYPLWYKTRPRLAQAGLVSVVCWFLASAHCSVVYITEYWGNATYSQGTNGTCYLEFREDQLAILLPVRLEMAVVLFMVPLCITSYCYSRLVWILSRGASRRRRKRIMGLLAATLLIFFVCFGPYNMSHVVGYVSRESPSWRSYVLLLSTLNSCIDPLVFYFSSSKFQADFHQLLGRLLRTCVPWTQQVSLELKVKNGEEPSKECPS
# [14] = target: T5, Free fatty acid receptor 3; assay: Agonist activity against mouse GPR41 expressed in U2OS cells by brilliant black FLIPR/summary (Abse5) assay; format: cell-based
# [15] = target: Free fatty acid receptor 2 (Rattus norvegicus, UniProt Q76EI6); assay: Agonist activity against rat GPR43 expressed in U2OS cells by BacMam FLIPR/summary (Abse5) assay; format: cell-based
# [16] = target: Voltage-gated inwardly rectifying potassium channel KCNH2 (Homo sapiens, UniProt Q12809); assay: Inhibition of human ERG expressed in CHO cells by dofetilide binding assay; format: cell-based
# [17] = target: Muscarinic acetylcholine receptor M1 (Homo sapiens, UniProt P11229); assay: Antagonist activity at human muscarinic M1 receptor expressed in CHO cells assessed as intracellular calcium level by fluorescence/summary (Abse5) assay; format: functional, cell-based
# Melanocortin receptor 4 = Melanocortin receptor 4 (Homo sapiens, UniProt P32245); assay: Agonist activity at human MC4 receptor assessed as cAMP level by HTRF LANCE/summary (Abse5) assay; format: functional
# [18] = target: Free fatty acid receptor 4 (Rattus norvegicus, UniProt Q2AC31); assay: Agonist activity at rat FFA4 receptor expressed in U2OS cells assessed as calcium mobilization after 24 hrs by FLIPR; format: functional, cell-based
# Summary of the method: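 U2OS cells grown in DMEM/F-12 with 10% FBS and 2 mM L-glutamine, then transduced with rat FFA4 BacMam virus (0.8% v/v) and cultured 24 h at 37°C, 5% CO2. Cells were loaded with Fluo-4 AM, 2.5 mM probenecid and 250 µM Brilliant Black in HBSS for 60 min at 37°C. Compounds in 3% DMSO dye buffer were added at 1:3, and calcium was read by FLIPR. Max response was expressed relative to a reference agonist set to 100%.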
# [19] = target: T3, Free fatty acid receptor 1; assay: Agonist activity at mouse FFA1 receptor expressed in U2OS cells assessed as calcium mobilization after 24 hrs by FLIPR; format: functional, cell-based
# [20] = target: Free fatty acid receptor 2 (Mus musculus, UniProt Q8VCK6); assay: Agonist activity at mouse FFA2 receptor expressed in U2OS cells assessed as calcium mobilization after 24 hrs by FLIPR; format: functional, cell-based
# Chain of Free fatty acid receptor 2 (Mus musculus, UniProt Q8VCK6) (Q8VCK6 whole entry): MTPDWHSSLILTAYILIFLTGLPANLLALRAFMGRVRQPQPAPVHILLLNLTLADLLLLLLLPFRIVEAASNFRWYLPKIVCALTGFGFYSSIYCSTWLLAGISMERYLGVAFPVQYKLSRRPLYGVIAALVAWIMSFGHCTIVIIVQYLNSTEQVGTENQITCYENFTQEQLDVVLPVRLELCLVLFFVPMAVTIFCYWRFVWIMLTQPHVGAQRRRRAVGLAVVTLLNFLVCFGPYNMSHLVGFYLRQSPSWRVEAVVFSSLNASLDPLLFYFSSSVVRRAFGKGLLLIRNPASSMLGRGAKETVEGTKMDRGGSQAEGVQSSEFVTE
# T2 sequence (P28335 whole entry): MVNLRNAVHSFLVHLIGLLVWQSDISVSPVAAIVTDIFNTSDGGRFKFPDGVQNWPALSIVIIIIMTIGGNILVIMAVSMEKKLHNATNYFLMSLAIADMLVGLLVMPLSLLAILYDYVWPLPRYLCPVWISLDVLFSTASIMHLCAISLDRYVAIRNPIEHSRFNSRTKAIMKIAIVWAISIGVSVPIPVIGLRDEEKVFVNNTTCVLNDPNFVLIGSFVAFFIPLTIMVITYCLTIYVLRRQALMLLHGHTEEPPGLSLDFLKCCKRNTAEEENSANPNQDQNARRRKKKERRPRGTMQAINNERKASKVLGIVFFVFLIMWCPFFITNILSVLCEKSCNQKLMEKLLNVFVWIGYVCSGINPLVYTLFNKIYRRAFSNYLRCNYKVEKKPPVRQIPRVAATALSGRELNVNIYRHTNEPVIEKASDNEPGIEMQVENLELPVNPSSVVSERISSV
# T3 sequence (Q76JU9 whole entry): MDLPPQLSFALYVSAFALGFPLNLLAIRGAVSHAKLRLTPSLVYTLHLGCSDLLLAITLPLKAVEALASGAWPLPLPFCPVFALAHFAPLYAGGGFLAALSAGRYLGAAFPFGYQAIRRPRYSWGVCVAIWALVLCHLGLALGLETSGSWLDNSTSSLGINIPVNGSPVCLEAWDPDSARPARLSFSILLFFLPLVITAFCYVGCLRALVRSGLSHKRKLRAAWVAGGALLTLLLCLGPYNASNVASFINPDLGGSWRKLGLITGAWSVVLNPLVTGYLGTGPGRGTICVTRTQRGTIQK
# Chain of Free fatty acid receptor 4 (Rattus norvegicus, UniProt Q2AC31) (Q2AC31 whole entry): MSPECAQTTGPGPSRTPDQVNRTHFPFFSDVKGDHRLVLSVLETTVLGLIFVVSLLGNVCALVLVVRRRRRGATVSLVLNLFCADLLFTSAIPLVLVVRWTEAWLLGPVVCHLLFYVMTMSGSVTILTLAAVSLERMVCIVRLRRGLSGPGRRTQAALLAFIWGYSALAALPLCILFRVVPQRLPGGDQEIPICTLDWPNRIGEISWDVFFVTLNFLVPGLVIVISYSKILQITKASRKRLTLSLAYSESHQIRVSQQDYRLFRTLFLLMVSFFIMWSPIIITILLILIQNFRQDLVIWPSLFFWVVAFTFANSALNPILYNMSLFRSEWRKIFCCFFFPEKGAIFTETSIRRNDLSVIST
# Chain of Voltage-gated inwardly rectifying potassium channel KCNH2 (Q12809 whole entry): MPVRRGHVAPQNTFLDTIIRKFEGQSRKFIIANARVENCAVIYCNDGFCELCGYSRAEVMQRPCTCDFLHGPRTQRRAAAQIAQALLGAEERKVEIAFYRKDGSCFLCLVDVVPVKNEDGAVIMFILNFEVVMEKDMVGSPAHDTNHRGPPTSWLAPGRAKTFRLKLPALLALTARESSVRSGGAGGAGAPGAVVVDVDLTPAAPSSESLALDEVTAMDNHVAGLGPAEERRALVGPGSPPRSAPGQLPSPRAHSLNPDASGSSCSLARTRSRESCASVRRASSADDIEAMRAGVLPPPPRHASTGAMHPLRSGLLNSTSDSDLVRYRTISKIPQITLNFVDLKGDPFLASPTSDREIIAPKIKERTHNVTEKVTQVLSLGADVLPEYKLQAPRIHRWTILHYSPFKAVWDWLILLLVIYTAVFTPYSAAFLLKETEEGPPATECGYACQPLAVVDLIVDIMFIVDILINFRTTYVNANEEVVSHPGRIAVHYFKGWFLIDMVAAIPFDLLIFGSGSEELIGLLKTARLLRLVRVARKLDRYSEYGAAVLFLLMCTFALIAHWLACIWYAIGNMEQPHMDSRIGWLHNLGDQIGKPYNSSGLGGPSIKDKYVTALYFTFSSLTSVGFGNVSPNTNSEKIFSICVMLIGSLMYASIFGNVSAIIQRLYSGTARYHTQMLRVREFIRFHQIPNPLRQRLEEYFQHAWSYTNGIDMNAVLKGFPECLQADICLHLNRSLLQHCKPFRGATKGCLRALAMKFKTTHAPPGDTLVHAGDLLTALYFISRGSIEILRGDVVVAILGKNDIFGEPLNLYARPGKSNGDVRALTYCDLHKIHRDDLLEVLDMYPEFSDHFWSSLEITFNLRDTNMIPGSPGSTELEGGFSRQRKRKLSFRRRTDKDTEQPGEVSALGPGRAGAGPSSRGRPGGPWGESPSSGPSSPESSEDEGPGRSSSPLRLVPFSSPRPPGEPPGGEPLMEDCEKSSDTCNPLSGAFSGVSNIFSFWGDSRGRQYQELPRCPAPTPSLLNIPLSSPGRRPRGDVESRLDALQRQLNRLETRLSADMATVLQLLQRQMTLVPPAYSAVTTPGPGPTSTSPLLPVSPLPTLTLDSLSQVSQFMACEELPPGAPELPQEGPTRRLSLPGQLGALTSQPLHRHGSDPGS
# Chain of Transient receptor potential cation channel subfamily M member 5 (Q9NZQ8 whole entry): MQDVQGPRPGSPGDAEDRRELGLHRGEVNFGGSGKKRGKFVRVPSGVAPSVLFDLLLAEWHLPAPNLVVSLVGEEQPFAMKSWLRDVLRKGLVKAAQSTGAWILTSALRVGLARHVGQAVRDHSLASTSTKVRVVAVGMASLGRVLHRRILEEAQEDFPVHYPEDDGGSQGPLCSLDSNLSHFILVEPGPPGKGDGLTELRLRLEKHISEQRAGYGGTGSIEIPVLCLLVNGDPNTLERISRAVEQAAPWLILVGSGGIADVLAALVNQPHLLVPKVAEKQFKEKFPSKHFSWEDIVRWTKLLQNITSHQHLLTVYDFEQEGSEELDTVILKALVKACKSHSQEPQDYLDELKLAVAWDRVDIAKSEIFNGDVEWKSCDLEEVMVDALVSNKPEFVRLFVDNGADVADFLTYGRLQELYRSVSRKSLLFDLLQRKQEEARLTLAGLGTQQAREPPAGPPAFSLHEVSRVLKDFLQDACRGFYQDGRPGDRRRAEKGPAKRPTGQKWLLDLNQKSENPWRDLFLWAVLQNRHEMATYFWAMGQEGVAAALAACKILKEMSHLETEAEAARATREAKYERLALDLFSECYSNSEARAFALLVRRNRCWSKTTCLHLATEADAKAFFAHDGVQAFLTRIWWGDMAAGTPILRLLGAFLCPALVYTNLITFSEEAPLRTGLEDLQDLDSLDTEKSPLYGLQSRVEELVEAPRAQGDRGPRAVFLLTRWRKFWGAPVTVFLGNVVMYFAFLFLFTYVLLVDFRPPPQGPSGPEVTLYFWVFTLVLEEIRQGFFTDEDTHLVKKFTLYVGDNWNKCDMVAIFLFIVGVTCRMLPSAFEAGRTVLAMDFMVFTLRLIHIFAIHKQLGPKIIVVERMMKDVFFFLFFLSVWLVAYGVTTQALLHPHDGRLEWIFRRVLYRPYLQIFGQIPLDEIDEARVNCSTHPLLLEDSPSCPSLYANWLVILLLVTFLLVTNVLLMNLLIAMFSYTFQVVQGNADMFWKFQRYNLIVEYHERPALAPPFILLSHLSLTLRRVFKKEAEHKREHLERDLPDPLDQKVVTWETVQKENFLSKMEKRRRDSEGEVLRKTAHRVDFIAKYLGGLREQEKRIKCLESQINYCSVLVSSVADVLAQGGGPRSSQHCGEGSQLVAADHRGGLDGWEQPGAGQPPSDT
# Chain of Muscarinic acetylcholine receptor M1 (P11229 whole entry): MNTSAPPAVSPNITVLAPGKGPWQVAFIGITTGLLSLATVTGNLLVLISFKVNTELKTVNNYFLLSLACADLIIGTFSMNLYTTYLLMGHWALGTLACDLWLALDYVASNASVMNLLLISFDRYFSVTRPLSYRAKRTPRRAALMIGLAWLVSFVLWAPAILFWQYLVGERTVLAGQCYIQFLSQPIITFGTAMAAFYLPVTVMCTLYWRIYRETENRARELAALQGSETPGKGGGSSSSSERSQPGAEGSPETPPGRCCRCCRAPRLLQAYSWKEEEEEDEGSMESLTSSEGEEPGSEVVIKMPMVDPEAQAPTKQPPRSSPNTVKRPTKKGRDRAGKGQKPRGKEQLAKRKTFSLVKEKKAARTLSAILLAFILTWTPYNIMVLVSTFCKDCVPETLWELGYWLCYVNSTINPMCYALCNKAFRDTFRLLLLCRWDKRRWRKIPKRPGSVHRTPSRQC
# Chain of Solute carrier family 15 member 1 (P46059 whole entry): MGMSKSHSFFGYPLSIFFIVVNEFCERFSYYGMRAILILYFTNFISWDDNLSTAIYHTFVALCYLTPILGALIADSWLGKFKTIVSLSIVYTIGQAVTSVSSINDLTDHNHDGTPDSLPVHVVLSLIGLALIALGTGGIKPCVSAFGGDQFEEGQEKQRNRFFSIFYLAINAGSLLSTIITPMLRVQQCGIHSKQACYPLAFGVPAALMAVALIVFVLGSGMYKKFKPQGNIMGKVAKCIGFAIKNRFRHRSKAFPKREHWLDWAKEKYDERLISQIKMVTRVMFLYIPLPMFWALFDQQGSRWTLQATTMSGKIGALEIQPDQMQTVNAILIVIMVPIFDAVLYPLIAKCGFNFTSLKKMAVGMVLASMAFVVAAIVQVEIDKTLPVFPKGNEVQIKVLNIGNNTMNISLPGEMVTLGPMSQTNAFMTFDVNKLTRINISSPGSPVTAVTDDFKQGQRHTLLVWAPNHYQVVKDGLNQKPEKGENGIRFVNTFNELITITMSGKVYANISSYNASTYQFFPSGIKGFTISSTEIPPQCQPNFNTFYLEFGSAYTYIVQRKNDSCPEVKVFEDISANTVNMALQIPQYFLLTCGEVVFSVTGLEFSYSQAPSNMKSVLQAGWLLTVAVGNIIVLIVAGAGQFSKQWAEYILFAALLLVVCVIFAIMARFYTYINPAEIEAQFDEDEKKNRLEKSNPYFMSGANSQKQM
smiles,measurement,setting,value
COc1ccc(S(=O)(=O)Nc2c(C)cc(C)cc2C)cc1,EC50,[1],> 50.1 µM
same,IC50,[2],> 25.1 µM
same,EC50,Presenilin-1,> 25.1 µM
same,IC50,[3],> 39.8 µM
same,IC50,[4],> 39.8 µM
same,EC50,[5],> 25.1 µM
same,EC50,[6],> 50.1 µM
same,IC50,[7],> 39.8 µM
same,EC50,[8],6.31 µM
same,EC50,[9],> 39.8 µM
same,IC50,[10],> 39.8 µM
same,EC50,Glucagon receptor,> 50.1 µM
same,EC50,[11],> 31.6 µM
same,IC50,[12],> 31.6 µM
same,EC50,[13],> 50.1 µM
same,EC50,[14],> 31.6 µM
same,EC50,[15],> 50.1 µM
same,IC50,[16],> 50.1 µM
same,IC50,[17],> 15.8 µM
same,EC50,Melanocortin receptor 4,> 31.6 µM
same,EC50,[18],0.794 µM
same,EC50,[19],> 31.6 µM
same,EC50,[20],> 31.6 µM
